Test results reported in ChEMBL document CHEMBL1138178, “Identification of novel parasitic cysteine protease inhibitors by use of virtual screening. 2. The available chemical directory” (J Med Chem, 2006).
Where a SMILES comes first, the peptide text is derived from it. The star is where a group is joined. Cbz = O=C(OCc1ccccc1)*; OBn = c1ccc(CO*)cc1

Columns and labels:
[1] = biological target: T1, Cysteine protease (Leishmania donovani, UniProt Q95WR6); assay: Inhibition of Leishmania donovani cysteine protease
T1 sequence (Q95WR6 whole entry): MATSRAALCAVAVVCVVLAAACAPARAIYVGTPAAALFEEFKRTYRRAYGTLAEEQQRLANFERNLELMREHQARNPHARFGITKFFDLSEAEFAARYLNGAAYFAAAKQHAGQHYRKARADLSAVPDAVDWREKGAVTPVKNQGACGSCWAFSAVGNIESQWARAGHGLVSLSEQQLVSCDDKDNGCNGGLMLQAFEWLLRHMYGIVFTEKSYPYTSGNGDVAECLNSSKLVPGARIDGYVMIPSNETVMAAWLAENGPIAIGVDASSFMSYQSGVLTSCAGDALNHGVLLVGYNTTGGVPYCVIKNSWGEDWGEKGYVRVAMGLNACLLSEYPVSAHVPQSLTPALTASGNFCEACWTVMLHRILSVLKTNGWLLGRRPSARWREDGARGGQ
Method in brief: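 Major cysteine protease purified from L. donovani promastigotes on Con A Sepharose; buffer 100 mM sodium acetate pH 5.5, 10 mM DTT, 0.1% Triton X-100, 1 mM EDTA; enzyme preincubated with compounds (DMSO stock) 10 min at 37 °C; Z-Phe-Arg-AMC at 10 µM final; 30 min at 37 °C; released AMC read fluorometrically.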

[2] = biological target: T2, Falcipain 2 (Plasmodium falciparum, UniProt Q9N6S8); assay: Inhibition of falcipain2
T2 sequence (Q9N6S8 whole entry): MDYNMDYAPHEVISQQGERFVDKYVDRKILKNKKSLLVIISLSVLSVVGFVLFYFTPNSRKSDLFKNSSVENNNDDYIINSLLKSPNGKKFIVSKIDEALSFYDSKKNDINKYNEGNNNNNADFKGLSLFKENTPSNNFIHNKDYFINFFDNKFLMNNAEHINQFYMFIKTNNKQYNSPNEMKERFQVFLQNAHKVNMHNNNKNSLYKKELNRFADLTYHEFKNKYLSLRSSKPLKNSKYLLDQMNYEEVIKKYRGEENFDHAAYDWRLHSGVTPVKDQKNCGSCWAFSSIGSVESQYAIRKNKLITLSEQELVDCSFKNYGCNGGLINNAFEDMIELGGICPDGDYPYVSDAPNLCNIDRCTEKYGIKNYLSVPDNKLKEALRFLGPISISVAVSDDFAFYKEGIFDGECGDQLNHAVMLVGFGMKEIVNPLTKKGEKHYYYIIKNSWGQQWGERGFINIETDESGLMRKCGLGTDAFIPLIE

[3] = biological target: T3, Cysteine protease falcipain-3 (Plasmodium falciparum, UniProt Q9NBA7); assay: Inhibition of falcipain3
T3 sequence (Q9NBA7 whole entry): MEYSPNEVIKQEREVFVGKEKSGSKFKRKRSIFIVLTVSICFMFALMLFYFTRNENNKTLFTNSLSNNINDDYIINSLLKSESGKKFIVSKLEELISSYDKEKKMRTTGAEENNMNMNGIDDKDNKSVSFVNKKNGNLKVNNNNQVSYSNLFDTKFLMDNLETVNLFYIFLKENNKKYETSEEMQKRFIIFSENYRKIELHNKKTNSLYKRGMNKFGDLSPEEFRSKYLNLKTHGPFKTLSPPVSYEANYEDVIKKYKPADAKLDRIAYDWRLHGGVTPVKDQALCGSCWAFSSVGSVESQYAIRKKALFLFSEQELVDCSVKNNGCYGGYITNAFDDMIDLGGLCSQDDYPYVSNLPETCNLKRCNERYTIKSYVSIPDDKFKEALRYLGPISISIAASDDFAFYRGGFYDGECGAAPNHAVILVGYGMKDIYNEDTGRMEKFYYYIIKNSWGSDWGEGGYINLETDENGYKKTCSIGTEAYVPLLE

[4] = test system: Vero; assay: Cytotoxicity against Vero cells up to 50 uM; format: functional, cell-based, Chlorocebus sabaeus
Method in brief: (§1)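 VERO monkey kidney fibroblast cells tested simultaneously with antileishmanial screen; cytotoxicity read by neutral red assay; IC50 computed from growth inhibition curve.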

[5] = test system: Plasmodium falciparum; assay: Antimalarial activity against Plasmodium falciparum W2; format: functional, organism-based
Method in brief: (§2)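 Sorbitol-synchronized chloroquine-resistant W2 P. falciparum at 1% parasitemia, 2% hematocrit, RPMI-1640 with 10% human serum, 3% O2/6% CO2/91% N2; compounds from DMSO (max 0.1%) for 48 h; fixed in 1% formaldehyde 48 h, stained with 1 nM YOYO-1 in 0.1% Triton X-100; parasitemia by flow cytometry; IC50 from percent control parasitemia versus concentration.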

[6] = test system: Leishmania donovani; assay: Antileishmanial activity against Leishmania donovani promastigotes; format: functional, organism-based
[7] = test system: Vero; assay: Cytotoxicity against Vero cells; format: functional, cell-based; conditions: Chlorocebus sabaeus; method in brief: as §1
[8] = test system: Plasmodium falciparum; assay: Antimalarial activity against Plasmodium falciparum W2 up to 20 uM; format: functional, organism-based; method in brief: as §2
[9] = Leishmania donovani, read-out: IC50

SMILES | IC50 [2] [µM] | IC50 [3] [µM] | IC50 [5] [µM] | other results
O=C(N[C@@H](COCc1ccccc1)C(=O)ON1C(=O)CCC1=O)OCc1ccccc1 | – | – | – | IC50 [1]: 23.5 µM
Cn1c(O)c(/N=N/C(=O)CCCCC(=O)/N=N/c2c(O)n(C)c3ccccc23)c2ccccc21 | 6.5 | > 50 | – | –
COC(=O)c1ccsc1NC(=O)CN1CCN(S(=O)(=O)c2ccc(Cl)cc2)CC1 | 14.3 | 49.2 | – | –
c1ccc(-c2nc(NCCCn3ccnc3)cc(-c3ccncc3)n2)cc1 | – | – | 0.13 | IC50 [4]: Non-toxic; IC90 ([6]; Leishmania donovani): 98.2 µM; IC50 [6, 9]: 50.5 µM
O=C(NCc1ccncc1)c1ccc(-c2cnn(Cc3ccccc3)c2)nc1 | – | – | 20 | –
Cn1c(CSCC(=O)Nc2ccccc2)nnc1SCC(=O)Nc1ccccc1 | – | – | 20 | IC50 [4]: Non-toxic; IC50 [6]: Not Active
CCCS(=O)(=O)c1cscc1NC(=O)CSCCS(=O)(=O)c1ccc(Cl)cc1 | 3.4 | > 50 | – | –
CCCc1cc(O)nc(SCC(=O)NCCSCc2ccco2)n1 | 4.6 | > 50 | – | –
O=C(CSc1nnc(O)n1Cc1ccco1)c1ccc2c(c1)OCCO2 | 52.3 | > 50 | – | –
Cc1ccc(S(=O)(=O)NC(=O)NCC2CCN(S(=O)(=O)c3ccccc3)CC2)cc1 | 19 | 34 | – | –
C[C@@H](C(=O)NCCS(=O)(=O)c1ccc(Br)cc1)S(=O)(=O)c1ccccc1 | – | – | 9.5 | IC50 [6]: Not Active; IC50 [7]: 48.4 µM
CCOC(=O)C1CCN(S(=O)(=O)c2ccc(CNC(=O)c3ccccc3)s2)CC1 | – | – | – | IC50 [8]: Not Active; IC50 [4]: Non-toxic; IC50 [6, 9]: 50.4 µM
Brc1cncc(-c2cc(NCCCn3ccnc3)nc(-c3ccccc3)n2)c1 | – | – | 0.44 | IC90 ([6]; Leishmania donovani): 15.4 µM; IC50 [6, 9]: 7.8 µM; IC50 [7]: 32.2 µM
O=C(CS(=O)(=O)c1ccc(Cl)cc1)NCCS(=O)(=O)c1ccccc1 | – | – | – | IC50 [1]: 24.9 µM
O=C(CCSSCCC(=O)NCc1ccccc1)NCc1ccccc1 | 15.3 | 18.8 | – | –
O=C(CNC(=O)OCc1ccccc1)N[C@@H](Cc1ccccc1)C(=O)OCc1ccccc1 (Cbz-Gly-Phe-OBn) | – | – | – | IC50 [1]: 31.4 µM
Cc1cccc(NC(=O)Cn2c(O)c(/N=N/C(=O)C(=O)NCc3ccccc3)c3ccccc32)c1 | 1.6 | > 50 | – | –
O=S(=O)(NCc1ccco1)c1ccc2c(c1)Cc1cc(S(=O)(=O)NCc3ccco3)ccc1-2 | 1.4 | 11.4 | – | –
COc1ccc(-c2ccnc(SCC(=O)NCCSCc3ccco3)n2)cc1 | – | – | – | IC50 [8]: Not Active; IC50 [4]: Non-toxic; IC50 [6, 9]: 79.4 µM
CC(=O)N[C@@H](CC(C)C)C(=O)N[C@@H](CC(C)C)C(=O)N[C@H](C=O)CCCNC(=N)N [LEUPEPTIN] | – | – | – | IC50 [1]: 0.01 µM
COC(=O)c1sccc1NC(=O)CSCc1ccc(Cl)cc1 | – | – | – | IC50 [8]: Not Active; IC50 [4]: Non-toxic; IC50 [6, 9]: 45 µM
Cn1c(CSCC(=O)Nc2ccccc2)nnc1SCC(=O)Nc1cccc(Cl)c1 | – | – | 16.6 | IC50 [4]: Non-toxic; IC50 [6]: Not Active
c1ccc(-c2nc(NCCCn3ccnc3)cc(-c3cccnc3)n2)cc1 | – | – | 0.94 | IC90 ([6]; Leishmania donovani): 56.1 µM; IC50 [6, 9]: 12.6 µM; IC50 [7]: 40.7 µM

SMILES | IC50 [2] [µM] | IC50 [3] [µM] | IC50 [5] [µM] | other results
COc1ccc(-c2cncc(-c3cc(NCCCn4ccnc4)nc(C)n3)c2)cc1 | – | – | 2.8 | –
O=S(=O)(c1ccc2c(c1)C(=NO)c1cc(S(=O)(=O)N3CCOCC3)ccc1-2)N1CCOCC1 | – | – | 6 | IC50 [4]: Non-toxic; IC90 ([6]; Leishmania donovani): 81 µM; IC50 [6, 9]: 52.7 µM
CC(C)C[C@H](NC(=O)[C@H]1O[C@@H]1C(=O)O)C(=O)NCCCCN=C(N)N [E-64] | – | 0.075 | – | –
O=S(=O)(Cc1ccc(Cl)cc1)Cc1nc(-c2ccsc2)no1 | 47.8 | 56.6 | – | –
O=C(COCC(=O)N/N=C/CCc1ccccc1)N/N=C/CCc1ccccc1 | – | – | 3.9 | IC50 [4]: Non-toxic; IC50 [6]: Not Active
O=C(CSCc1c(F)cccc1Cl)NCCSCc1ccco1 | – | – | > 2.5 | IC50 [4]: Non-toxic; IC50 [6, 9]: 107 µM
CCOC(=O)c1c2cc(OCC(=O)NCc3ccco3)ccc2n2ccccc12 | 13.8 | 31.2 | 9.5 | –
N=C(N)c1ccc(OCCCCCOc2ccc(C(=N)N)cc2)cc1 [PENTAMIDINE] | – | – | – | IC90 ([6]; Leishmania donovani): 8.3 µM; IC50 [6, 9]: 2.5 µM
O=C(CSc1nc2ccccc2o1)NCCSCc1ccco1 | – | – | – | IC50 [1]: 43 µM
O=S(=O)(NCCSCc1ccco1)c1cc(S(=O)(=O)c2ccccc2)cs1 | – | – | – | IC50 [8]: Not Active; IC50 [4]: Non-toxic; IC50 [6, 9]: 54.1 µM
COC(=O)c1sccc1NC(=O)CC(=O)Nc1ccsc1C(=O)OC | 10.4 | > 50 | – | –
Cn1c(CSc2ccnc3cc(Cl)ccc23)nnc1SCC(=O)N1CCOCC1 | – | – | 20 | IC50 [4]: Non-toxic; IC50 [6]: Not Active
C[C@@H]1CC[C@H]2[C@@H](C)C(=O)O[C@@H]3O[C@@]4(C)CC[C@@H]1[C@]32OO4 [ARTEMISININ] | – | – | 0.008 | –
O=C(Cn1nnc(-c2ccccc2)n1)NNC=NOCc1c(F)cccc1Cl | 10.8 | 38.5 | – | –
COc1ccc(-c2cncc(-c3cc(NCc4ccco4)nc(C)n3)c2)cc1 | – | – | 11.5 | IC50 [4]: Non-toxic; IC50 [6]: Not Active
Cc1nc(C)nc(N(CCS(=O)(=O)c2ccccc2)CCS(=O)(=O)c2ccccc2)n1 | 13.2 | > 50 | – | –
N=C(CS(=O)(=O)Cc1ccc(F)cc1)NOC(=O)c1cccs1 | 50 | > 50 | – | –
Cc1ccc(S(=O)(=O)N(C)C)cc1NS(=O)(=O)c1ccc(-c2ccon2)s1 | 2.9 | > 50 | – | –
O=S(=O)(c1ccc(-c2ccc(S(=O)(=O)N3CCOCC3)s2)s1)N1CCOCC1 | 5.4 | 37.7 | – | –
Cc1csc(Cn2nc(CC(=O)N/N=C/c3ccccc3)c3ccccc3c2=O)n1 | 54.3 | > 50 | – | –
Cc1nc(NCCCn2ccnc2)cc(-c2cncc(-c3ccc(F)cc3)c2)n1 | – | – | 2.6 | IC90 ([6]; Leishmania donovani): 85 µM; IC50 [6, 9]: 41.2 µM; IC50 [7]: 41.2 µM
CSc1cc(CSc2ccc(Cl)cc2)nc(-c2ccccn2)n1 | – | – | 20 | IC50 [4]: Non-toxic; IC90 ([6]; Leishmania donovani): 106 µM; IC50 [6, 9]: 50 µM
C[C@@H]1[C@H](O)[C@@H](C)/C=C/C=C/C=C/C=C/C=C/C=C/C=C/[C@H](O[C@@H]2O[C@H](C)[C@@H](O)[C@H](N)[C@@H]2O)C[C@@H]2O[C@](O)(C[C@@H](O)C[C@@H](O)[C@H](O)CC[C@@H](O)C[C@@H](O)CC(=O)O[C@H]1C)C[C@H](O)[C@H]2C(=O)O [AMPHOTERICIN B] | – | – | – | IC90 ([6]; Leishmania donovani): 0.3 µM; IC50 [6, 9]: 0.04 µM
